Laboratory results published in ChEMBL document CHEMBL1833874, “Α-pyrones and diketopiperazine derivatives from the marine-derived actinomycete Nocardiopsis dassonvillei HR10-5” (J Nat Prod, 2011).
≈ marks a conversion by molar mass, not a printed value.

How the values were obtained:
A549 = experiment: Cytotoxicity against human A549 cells after 24 hrs by SRB assay; format: functional
Method in brief: (§1)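 HL-60 cells were assayed by MTT and A549 cells by SRB. Read-out is IC50, given in μM.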

Bacillus subtilis = experiment: Antibacterial activity against Bacillus subtilis by agar dilution method; format: functional
Method in brief: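 Agar dilution, with the same panel also run against E. coli, A. aerogenes, P. aeruginosa, S. aureus and C. albicans. Read-out is the MIC, given in μM.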

HL-60 = experiment: Cytotoxicity against human HL60 cells after 72 hrs by MTT assay; format: functional, cell-based; conditions: HL-60, 72 h; method in brief: as §1

Structure (SMILES) | IC50 (A549) | MIC (Bacillus subtilis) [µM] | IC50 (HL-60) [µM]
CC/C=C(\C)c1ccc(CC)c(=O)o1 [NOCAPYRONE E] | >=100 uM | 26 (≈ 5 µg/mL) | ≥ 100
CC/C=C(\C)c1ccc(C)c(=O)o1 [NOCAPYRONE F] | >=100 uM | 14 (≈ 2.5 µg/mL) | ≥ 100
CCc1ccc(/C(C)=C/[C@H](C)O)oc1=O [NOCAPYRONE G] | >=100 uM | 12 (≈ 2.5 µg/mL) | ≥ 100
COc1ccc(/C=c2\nc(OC)/c(=C/c3ccc(OC)cc3)n(C)c2=O)cc1 [NOCAZINE A] | >=100 uM | – | ≥ 100
COc1ccc(/C=c2/c(OC)n/c(=C\c3ccccc3)c(=O)n2C)cc1 [NOCAZINE B] | >=100 uM | – | ≥ 100
COc1ccc(/C=C2/C(=O)N[C@@H](Cc3ccccc3)C(=O)N2C)cc1 [NOCAZINE C] | >=100 uM | – | ≥ 100
OC[C@@H]1COC(c2ccccc2O)=N1 [NOCAZOLINE A] | >=100 uM | – | ≥ 100
